According to ChEMBL document CHEMBL4689842, “EUbOPEN Chemogenomics Library wave 1” (2021):

Test system: U2OS
Experiment: Multiplex assay against U2OS
Type: toxicity, cell-based
Conditions: human
Outline: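 Live cells carried four stains from seeding: Hoechst33342, BioTracker Green Microtubule Cytoskeleton Dye, MitoTracker Red and Annexin V Alexa Fluor 680. They were imaged on a CQ1 microscope at 37°C and 5% CO2 after compound addition. Using CellPathfinder machine-learning gating, cells were split into Hoechst high-intensity objects or normal cells, normal cells into healthy, pyknosed or fragmented nuclei, and pyknosed cells into mitotic or apoptotic; tubulin, mitochondrial-mass and membrane-permeability phenotypes are per cents of healthy-nucleus cells.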

[1] = 12 h, 1 µM, compound concentration 1 uM, replicate 1
[2] = 12 h, 1 µM, compound concentration 1 uM, replicate 2
[3] = 12 h, 10 µM, compound concentration 10 uM, replicate 1
[4] = 12 h, 10 µM, compound concentration 10 uM, replicate 2
[5] = 24 h, 1 µM, compound concentration 1 uM, replicate 1
[6] = 24 h, 1 µM, compound concentration 1 uM, replicate 2
[7] = 24 h, 10 µM, compound concentration 10 uM, replicate 1
[8] = 24 h, 10 µM, compound concentration 10 uM, replicate 2
[9] = 48 h, 1 µM, compound concentration 1 uM, replicate 1
[10] = 48 h, 1 µM, compound concentration 1 uM, replicate 2
[11] = 48 h, 10 µM, compound concentration 10 uM, replicate 1
[12] = 48 h, 10 µM, compound concentration 10 uM, replicate 2

Compound: COc1ncc(-c2ccc3nccc(-c4ccnnc4)c3c2)cc1NS(=O)(=O)c1ccc(F)cc1F [OMIPALISIB]
- Population Apoptotic (%) [1]: 65%
- Population Fragmented Nuclei (%) [1]: 13%
- Population Healthy Nuclei (%) [1]: 67%
- Population Hoechst High Intensity Objects (%) [1]: 4%
- Population Membrane Permeable-Phenotype (%) [1]: 6%
- Population Mitochondria Different-Phenotype (%) [1]: 3%
- Population Mitotic Cells (%) [1]: 34%
- Population Normal (%) [1]: 95%
- Population Pyknosed Nuclei (%) [1]: 18%
- Population Tubulin-Different-Phenotype (%) [1]: 9%
- Total Cell Count [1]: 135
- Population Apoptotic (%) [2]: 50%
- Population Fragmented Nuclei (%) [2]: 46%
- Population Healthy Nuclei (%) [2]: 42%
- Population Hoechst High Intensity Objects (%) [2]: 7%
- Population Membrane Permeable-Phenotype (%) [2]: 16%
- Population Mitochondria Different-Phenotype (%) [2]: 16%
- Population Mitotic Cells (%) [2]: 50%
- Population Normal (%) [2]: 92%
- Population Pyknosed Nuclei (%) [2]: 11%
- Population Tubulin-Different-Phenotype (%) [2]: 23%
- Total Cell Count [2]: 51
- Population Apoptotic (%) [3]: 58%
- Population Fragmented Nuclei (%) [3]: 28%
- Population Healthy Nuclei (%) [3]: 37%
- Population Hoechst High Intensity Objects (%) [3]: 6%
- Population Membrane Permeable-Phenotype (%) [3]: 14%
- Population Mitochondria Different-Phenotype (%) [3]: 15%
- Population Mitotic Cells (%) [3]: 41%
- Population Normal (%) [3]: 93%
- Population Pyknosed Nuclei (%) [3]: 33%
- Population Tubulin-Different-Phenotype (%) [3]: 15%
- Total Cell Count [3]: 150
- Population Apoptotic (%) [4]: 65%
- Population Fragmented Nuclei (%) [4]: 33%
- Population Healthy Nuclei (%) [4]: 27%
- Population Hoechst High Intensity Objects (%) [4]: 7%
- Population Membrane Permeable-Phenotype (%) [4]: 11%
- Population Mitochondria Different-Phenotype (%) [4]: 16%
- Population Mitotic Cells (%) [4]: 34%
- Population Normal (%) [4]: 92%
- Population Pyknosed Nuclei (%) [4]: 39%
- Population Tubulin-Different-Phenotype (%) [4]: 22%
- Total Cell Count [4]: 77
- Population Apoptotic (%) [5]: 62%
- Population Fragmented Nuclei (%) [5]: 19%
- Population Healthy Nuclei (%) [5]: 61%
- Population Hoechst High Intensity Objects (%) [5]: 9%
- Population Membrane Permeable-Phenotype (%) [5]: 5%
- Population Mitochondria Different-Phenotype (%) [5]: 4%
- Population Mitotic Cells (%) [5]: 37%
- Population Normal (%) [5]: 90%
- Population Pyknosed Nuclei (%) [5]: 18%
- Population Tubulin-Different-Phenotype (%) [5]: 14%
- Total Cell Count [5]: 135
- Population Apoptotic (%) [6]: 33%
- Population Fragmented Nuclei (%) [6]: 43%
- Population Healthy Nuclei (%) [6]: 40%
- Population Hoechst High Intensity Objects (%) [6]: 11%
- Population Membrane Permeable-Phenotype (%) [6]: 24%
- Population Mitochondria Different-Phenotype (%) [6]: 17%
- Population Mitotic Cells (%) [6]: 66%
- Population Normal (%) [6]: 88%
- Population Pyknosed Nuclei (%) [6]: 16%
- Population Tubulin-Different-Phenotype (%) [6]: 37%
- Total Cell Count [6]: 50
- Population Apoptotic (%) [7]: 70%
- Population Fragmented Nuclei (%) [7]: 36%
- Population Healthy Nuclei (%) [7]: 25%
- Population Membrane Permeable-Phenotype (%) [7]: 17%
- Population Mitochondria Different-Phenotype (%) [7]: 25%
- Population Mitotic Cells (%) [7]: 29%
- Population Pyknosed Nuclei (%) [7]: 38%
- Population Tubulin-Different-Phenotype (%) [7]: 17%
- Total Cell Count [7]: 170
- Population Apoptotic (%) [8]: 80%
- Population Fragmented Nuclei (%) [8]: 27%
- Population Healthy Nuclei (%) [8]: 22%
- Population Hoechst High Intensity Objects (%) [8]: 11%
- Population Membrane Permeable-Phenotype (%) [8]: 35%
- Population Mitochondria Different-Phenotype (%) [8]: 28%
- Population Mitotic Cells (%) [8]: 20%
- Population Normal (%) [8]: 88%
- Population Pyknosed Nuclei (%) [8]: 49%
- Population Tubulin-Different-Phenotype (%) [8]: 42%
- Total Cell Count [8]: 81
- Population Apoptotic (%) [9]: 59%
- Population Fragmented Nuclei (%) [9]: 23%
- Population Healthy Nuclei (%) [9]: 50%
- Population Hoechst High Intensity Objects (%) [9]: 12%
- Population Membrane Permeable-Phenotype (%) [9]: 7%
- Population Mitochondria Different-Phenotype (%) [9]: 6%
- Population Mitotic Cells (%) [9]: 40%
- Population Normal (%) [9]: 87%
- Population Pyknosed Nuclei (%) [9]: 26%
- Population Tubulin-Different-Phenotype (%) [9]: 16%
- Total Cell Count [9]: 142
- Population Apoptotic (%) [10]: 47%
- Population Fragmented Nuclei (%) [10]: 43%
- Population Healthy Nuclei (%) [10]: 32%
- Population Hoechst High Intensity Objects (%) [10]: 15%
- Population Membrane Permeable-Phenotype (%) [10]: 39%
- Population Mitochondria Different-Phenotype (%) [10]: 43%
- Population Mitotic Cells (%) [10]: 52%
- Population Normal (%) [10]: 84%
- Population Pyknosed Nuclei (%) [10]: 23%
- Population Tubulin-Different-Phenotype (%) [10]: 56%
- Total Cell Count [10]: 59
- Population Apoptotic (%) [11]: 83%
- Population Fragmented Nuclei (%) [11]: 37%
- Population Healthy Nuclei (%) [11]: 9%
- Population Hoechst High Intensity Objects (%) [11]: 15%
- Population Membrane Permeable-Phenotype (%) [11]: 46%
- Population Mitochondria Different-Phenotype (%) [11]: 46%
- Population Mitotic Cells (%) [11]: 16%
- Population Normal (%) [11]: 84%
- Population Pyknosed Nuclei (%) [11]: 52%
- Population Tubulin-Different-Phenotype (%) [11]: 61%
- Total Cell Count [11]: 181
- Population Apoptotic (%) [12]: 82%
- Population Fragmented Nuclei (%) [12]: 31%
- Population Healthy Nuclei (%) [12]: 19%
- Population Hoechst High Intensity Objects (%) [12]: 18%
- Population Membrane Permeable-Phenotype (%) [12]: 81%
- Population Mitochondria Different-Phenotype (%) [12]: 72%
- Population Mitotic Cells (%) [12]: 17%
- Population Normal (%) [12]: 81%
- Population Pyknosed Nuclei (%) [12]: 49%
- Population Tubulin-Different-Phenotype (%) [12]: 72%
- Total Cell Count [12]: 84
